SR-BI DiI-HDL act – activators of SR-BI mediated DiI-HDL uptake, primary screen, ldlA[mSR-BI] CHO cells, DiI fluorescence | 3 h; 100 = double the neutral-control signal | activation, % at 12.5 µM | 320,000 tested, 0.096% active | AID 504775, 2011;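 active = mean replicate activation of at least 60% and every replicate at or above 60%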;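 note: 0% = median plate neutral-control signal and 100% = twice that signal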
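System: LDL receptor-deficient CHO ldlA cells overexpressing murine SR-BI | Timing: 3 h uptake period with compound, 37 °C | Medium: HEPES-buffered (25 mM, pH 7.4) F12 plus 0.5% BSA | Dosing: Single-point compound dose | Signal: Bottom-read fluorescence, 550/595 nm | Read-out: Retained DiI signal reflecting DiI-HDL uptake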
CDK5 p35 inh – inhibitors of human CDK5/p35 kinase, primary screen, biochemical, single concentration | Recombinant CDK5/p35, ADP-Glo luminescence, 60 min | 330,000 tested, 0.01% active | Cyclin-dependent kinase 5 (Homo sapiens) + Cyclin-dependent kinase 5 activator 1 (Homo … | AID 488839, 2010 | inhibition, % at 10 µM;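 active = highest replicate inhibition of at least 50% and at least 75% of replicates reaching 50%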;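 note: plate controls were DMSO neutral control for no effect and GW8510 at 10 µM for full effect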
PKA-R2B act – activators of PKA-R2B holoenzyme, primary screen, biochemical, fluorescence polarization, Cy5-IP20, human; PKA-R2B holoenzyme dissociation; R2B truncated from residue 108, S112A mutant; 0% DMSO only, 100% 113 µM cGMP; 340,000 tested, 0.079% active; AID 504700, 2011; activation, % at 11.4 µM;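 active = activation above a cutoff set at the mean over all compounds plus 3 SD, cut at about 18% in these data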;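 note: higher means more holoenzyme dissociation and a rise in polarization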
SR-BI HDL uptake – inhibitors of SR-BI mediated HDL lipid uptake, primary screen, ldlA[mSR-BI] cells, fluorescence, single point | Scavenger receptor class B member 1 (Mus musculus), Q61009 | ldlA[mSR-BI] CHO cells, DiI-HDL uptake fluorescence, 3 h | inhibition, % at 12.5 µM | 320,000 tested, 0.96% active | AID 488896, 2010;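 active = mean replicate inhibition of at least 70% and a set share of replicates each scoring 70 or more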;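 note: 0% = median of neutral control wells and 100% = median of positive control wells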
Target sequence (Q61009 whole entry, looked up): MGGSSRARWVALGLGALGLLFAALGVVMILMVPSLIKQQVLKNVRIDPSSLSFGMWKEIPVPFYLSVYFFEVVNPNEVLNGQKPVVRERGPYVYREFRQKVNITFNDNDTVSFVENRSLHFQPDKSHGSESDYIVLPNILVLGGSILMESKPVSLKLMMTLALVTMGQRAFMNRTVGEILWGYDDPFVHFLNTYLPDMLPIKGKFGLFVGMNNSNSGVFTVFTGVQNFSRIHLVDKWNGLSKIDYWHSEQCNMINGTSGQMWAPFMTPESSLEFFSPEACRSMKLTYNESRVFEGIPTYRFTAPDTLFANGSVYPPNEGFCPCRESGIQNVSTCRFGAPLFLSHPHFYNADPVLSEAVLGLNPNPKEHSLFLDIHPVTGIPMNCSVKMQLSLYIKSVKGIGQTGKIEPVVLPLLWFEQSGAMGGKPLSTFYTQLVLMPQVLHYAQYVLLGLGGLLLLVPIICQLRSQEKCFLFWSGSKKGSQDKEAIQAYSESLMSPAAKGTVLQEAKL
dFosB act – activators of delta FosB homodimer, primary screen, biochemical, fluorescence polarization, TAMRA-CDK5 oligo, single point; AID 493131, 2011; Protein FosB (Mus musculus), P13346; purified delta FosB; percent of positive-control signal above neutral wells; activation, % at 25 µM; 340,000 tested, 0.99% active;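 active = mean activation above about 17%, with every replicate also reaching it, limit read from the data, passing the limit was not always enough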
PKA-R1A activ – activators of PKA-R1A holoenzyme, primary screen, biochemical, fluorescence polarization, Cy5-IP20, bovine R1A, mouse PKAc. AID 504707, 2011. PKA-R1A dissociation; scaled: DMSO 0%, 113 µM cGMP 100%. 340,000 tested, 0.083% active. activation, % at 11.4 µM. cAMP-dependent protein kinase type I-alpha regulatory subunit (Bos taurus) + …;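 active = percent activation above the mean of all tested compounds plus 3 SD, cut at about 19% in these data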;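 note: higher means more PKAc released from R1A so a rise in polarization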
Starred values were filed as active, the others as inactive. Only some compounds are listed: those with a hit (about 2.1% of all), similar ones and a draw of the others.

Oc1ccccc1N=Nc1ccccc1O was read as SR-BI DiI-HDL act -86.7, CDK5 p35 inh 1.0, PKA-R2B act -2.5, SR-BI HDL uptake 86.7*, dFosB act -5.9 and PKA-R1A activ 1.4.
For CC(C)c1ccc(/C=N/NC(=O)c2ccc(-n3cnnn3)cc2)cc1 the results were SR-BI DiI-HDL act -84.3, CDK5 p35 inh -0.3, PKA-R2B act -5.7, SR-BI HDL uptake 84.3*, dFosB act 12.4 and PKA-R1A activ -4.0.
For Cc1ccc(-c2cc(-c3ccc(F)cc3)n[nH]2)c(O)c1 the results were SR-BI DiI-HDL act -17.3, CDK5 p35 inh -0.1, PKA-R2B act -10.4, SR-BI HDL uptake 17.3, dFosB act -0.7 and PKA-R1A activ -0.9.
COc1cc2nc(Nc3ccc(C)c(Cl)c3)nc(N)c2cc1OC was read as SR-BI DiI-HDL act 2.5, CDK5 p35 inh -0.2, PKA-R2B act -0.8, SR-BI HDL uptake -2.5, dFosB act 59.5* and PKA-R1A activ -2.5.
For O=C(Nc1cccnc1)/C(N=Nc1ccc(Cl)c(C(F)(F)F)c1)=C(\O)c1ccccc1 the results were SR-BI DiI-HDL act -77.4, CDK5 p35 inh -0.8, PKA-R2B act -3.0, SR-BI HDL uptake 77.4*, dFosB act -8.5 and PKA-R1A activ 6.8.
Cc1nnc2ccc(-c3cccc(NC(=O)Cc4cccs4)c3)nn12 was read as CDK5 p35 inh -0.4, PKA-R2B act -4.2, dFosB act -32.4 and PKA-R1A activ -2.9.
O=C(/C=C/c1ccccc1Cl)OCC(=O)c1ccc[nH]1 was read as SR-BI DiI-HDL act 4.2, CDK5 p35 inh 0.1, PKA-R2B act -7.0, SR-BI HDL uptake -4.2, dFosB act -12.6 and PKA-R1A activ -7.3.
`Cc1cc(C)c(NC(=O)CSc2nc3ccc(NC(=O)CSc4nnnn4-c4ccccc4)cc3s2)c(C)c1` gave SR-BI DiI-HDL act -77.0, CDK5 p35 inh 0.5, PKA-R2B act 1.9, SR-BI HDL uptake 77.0*, dFosB act -7.0 and PKA-R1A activ -17.5.
For Cc1cccc(NC(=O)c2sc3nc(C)nc(N4CCOCC4)c3c2C)c1 the results were PKA-R2B act 12.8 and PKA-R1A activ -11.5.
Screening O=[N+]([O-])c1cccc(/C=N/Nc2cc(Cl)nc(-c3ccccc3)n2)c1 returned SR-BI DiI-HDL act -74.2, CDK5 p35 inh 3.3, PKA-R2B act 3.4, SR-BI HDL uptake 74.2*, dFosB act 0.9 and PKA-R1A activ -8.8.
`O=C(/C=C/c1ccc(F)cc1)NC(=S)NNC(=O)c1cnccn1` gave SR-BI DiI-HDL act -12.7, CDK5 p35 inh 0.4, PKA-R2B act -7.2, SR-BI HDL uptake 12.8, dFosB act -13.6 and PKA-R1A activ -1.8.
For Cc1ccc([N+](=O)[O-])cc1S(=O)(=O)Nc1ccc(C(=O)N2CCN(C(=O)c3ccco3)CC2)cc1 the results were SR-BI DiI-HDL act -31.2, CDK5 p35 inh -0.2, PKA-R2B act -6.5, SR-BI HDL uptake 31.2, dFosB act -7.8 and PKA-R1A activ 3.3.
`COc1cccc(NC(=O)Nc2nc(-c3ccc(OC)c(OC)c3)cs2)c1` gave SR-BI DiI-HDL act -77.2, CDK5 p35 inh 1.5, PKA-R2B act -8.4, SR-BI HDL uptake 77.2*, dFosB act -0.4 and PKA-R1A activ 4.9.
Screening CCc1ccc(CN(C)CC(=O)Nc2ccc(S(=O)(=O)N3CCOCC3)cc2)cc1 returned SR-BI DiI-HDL act 0.6, CDK5 p35 inh -0.1, PKA-R2B act -7.8, SR-BI HDL uptake -0.6, dFosB act -10.5 and PKA-R1A activ 3.4.
For COc1ccc(S(=O)(=O)N(C)C[C@H]2Oc3ccc(NC(=O)C4CC4)cc3C(=O)N([C@H](C)CO)C[C@@H]2C)cc1 the results were SR-BI DiI-HDL act -6.5, CDK5 p35 inh -1.4, PKA-R2B act -4.3, SR-BI HDL uptake 6.5, dFosB act 1.9 and PKA-R1A activ -12.4.

Bioassay records as filed in PubChem.
